Experimental data: publication PMC7985749 (CNS Drugs, 2021)

Key:
Type in all cases: in vivo, human
[1] = Adverse events / TEAEs, SAD cohort; conditions: SAD, n = 6
[2] = Adverse events / TEAEs, older adult
platelet levels = test: Platelet levels
Outline: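 Young volunteers took the test compound or placebo orally once daily for 5 days, 0.2–4 mg/day; older adults took 2.5 mg/day. Platelets were counted in hematology safety blood samples at preset timepoints through 264 h and at follow-up, as % change from baseline. The MID limit included >50% platelet drop or grade ≥1 thrombocytopenia in >50% of active, not placebo, subjects. EC50 and EC80 came from a nonlinear exposure–response fit.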

[3] = Plasma pharmacokinetics, multiple ascending dose; conditions: for Tmax / AUC(0-t) / Cmax / half-life: human, plasma, oral; for AUC(0-t) / Cmax / half-life: mean (CV %); for half-life: t½, 5 days
[4] = Elderly cohort, active treatment, 5 days, n = 3

Nc1nnc(CN[C@@H]2C[C@H]2c2ccc(OCc3ccccc3)cc2)o1 [vafidemstat]
Number of TEAEs (% of total TEAEs): Musculoskeletal stiffness ([1]; 1.5 mg): 1 (7.7) n (%) | Number of TEAEs (% of total TEAEs): Paresthesia ([1]; 1.5 mg): 1 (7.7) n (%) | Number of TEAEs (% of total TEAEs): Total ([1]; 1.5 mg): 2 (15.4) n (%) | Number of TEAEs (% of total TEAEs): Abdominal discomfort ([1]; 2.5 mg): 1 (7.7) n (%) | Number of TEAEs (% of total TEAEs): Asthenia ([1]; 2.5 mg): 1 (7.7) n (%) | Number of TEAEs (% of total TEAEs): Dry mouth ([1]; 2.5 mg): 1 (7.7) n (%) | Number of TEAEs (% of total TEAEs): Total ([1]; 2.5 mg): 3 (23.1) n (%) | Number of TEAEs (% of total TEAEs): Blunted affect ([1]; 4.0 mg): 1 (7.7) n (%) | Number of TEAEs (% of total TEAEs): Euphoric mood ([1]; 4.0 mg): 1 (7.7) n (%) | Number of TEAEs (% of total TEAEs): Headache ([1]; 4.0 mg): 1 (7.7) n (%) | Number of TEAEs (% of total TEAEs): Total ([1]; 4.0 mg): 3 (23.1) n (%) | Number of TEAEs (% of total TEAEs): Asthenia [2, 4]: 1 (4.8) n (%) | Number of TEAEs (% of total TEAEs): Blunted effect [2, 4]: 1 (4.8) n (%) | Number of TEAEs (% of total TEAEs): Feeling cold [2, 4]: 1 (4.8) n (%) | Number of TEAEs (% of total TEAEs): Gait disturbance [2, 4]: 1 (4.8) n (%) | Number of TEAEs (% of total TEAEs): Headache [2, 4]: 3 (14.3) n (%) | Number of TEAEs (% of total TEAEs): Musculoskeletal stiffness [2, 4]: 1 (4.8) n (%) | Number of TEAEs (% of total TEAEs): Palpitations [2, 4]: 1 (4.8) n (%) | Number of TEAEs (% of total TEAEs): Total [2, 4]: 10 (47.6) n (%) | Number of TEAEs (% of total TEAEs): Vertigo [2, 4]: 1 (4.8) n (%) | Number of treatment-related TEAEs ([2]; MAD stage in older adult volunteers, with vafidemstat): 10 | Maximum tolerated dose (platelet levels; MAD, 5 days): 2.5 mg/day | Minimum intolerable dose (MID) as defined per protocol (platelet levels; MAD, 5 days): 4 mg/day | Platelet levels (platelet levels; any SAD dose level or up to MAD dose III (1.0 mg/day)): no variations | Platelet level drops from baseline versus exposure (platelet levels; at Cmax,ss of ~ 100 ng/mL and AUCss of ~ 1000 ng·h/mL): ~ 50% | Pharmacokinetic profiles, young versus older adult populations ([3]; 2.5 mg/day): did not differ significantly | Tmax ([3]; both, 0.2 mg/day): 5.1 h | AUC(0-t) ([3]; both, 0.2 mg/day, AUC0–t (D1), MAD 0.2 mg/day, day 1, young): 0.0187 µg·h/mL | AUC(0-t) ([3]; both, 0.2 mg/day, AUC0–t,ss (D5), MAD 0.2 mg/day, day 5, young): 0.0377 µg·h/mL | Cmax ([3]; both, 0.2 mg/day, Cmax (D1), MAD 0.2 mg/day, day 1, young): 0.00128 µg/mL | Cmax ([3]; both, 0.2 mg/day, Cmax,ss (D5), MAD 0.2 mg/day, day 5, young): 0.00232 µg/mL | half-life ([3]; both, 0.2 mg/day, MAD 0.2 mg/day, young): 22 h | Tmax ([3]; both, 0.6 mg/day): 2.25 h | AUC(0-t) ([3]; both, 0.6 mg/day, AUC0–t (D1), MAD 0.6 mg/day, day 1, young): 0.0506 µg·h/mL | AUC(0-t) ([3]; both, 0.6 mg/day, AUC0–t,ss (D5), MAD 0.6 mg/day, day 5, young): 0.114 µg·h/mL | Cmax ([3]; both, 0.6 mg/day, Cmax (D1), MAD 0.6 mg/day, day 1, young): 0.00369 µg/mL | Cmax ([3]; both, 0.6 mg/day, Cmax,ss (D5), MAD 0.6 mg/day, day 5, young): 0.00765 µg/mL | half-life ([3]; both, 0.6 mg/day, MAD 0.6 mg/day, young): 22 h | Tmax ([3]; both, 1 mg/day): 1.83 h | Tmax ([3]; both, 1.5 mg/day): 1.17 h | AUC(0-t) ([3]; both, 1.5 mg/day, AUC0–t (D1), MAD 1.5 mg/day, day 1, young): 0.138 µg·h/mL | AUC(0-t) ([3]; both, 1.5 mg/day, AUC0–t,ss (D5), MAD 1.5 mg/day, day 5, young): 0.299 µg·h/mL | Cmax ([3]; both, 1.5 mg/day, Cmax (D1), MAD 1.5 mg/day, day 1, young): 0.0114 µg/mL | Cmax ([3]; both, 1.5 mg/day, Cmax,ss (D5), MAD 1.5 mg/day, day 5, young): 0.0236 µg/mL | half-life ([3]; both, 1.5 mg/day, MAD 1.5 mg/day, young): 22 h | Tmax ([3]; both, 2.5 mg/day): 2.17 h | AUC(0-t) ([3]; both, 2.5 mg/day, AUC0–t (D1), MAD 2.5 mg/day, day 1, young): 0.292 µg·h/mL | AUC(0-t) ([3]; both, 2.5 mg/day, AUC0–t,ss (D5), MAD 2.5 mg/day, day 5, young): 0.634 µg·h/mL | AUC(0-t) ([3]; both, 2.5 mg/day, AUC0–t,ss (D5), MAD older adult 2.5 mg/day, day 5): 0.442 µg·h/mL | Cmax ([3]; both, 2.5 mg/day, Cmax (D1), MAD 2.5 mg/day, day 1, young): 0.0266 µg/mL | Cmax ([3]; both, 2.5 mg/day, Cmax,ss (D5), MAD 2.5 mg/day, day 5, young): 0.0499 µg/mL | half-life ([3]; both, 2.5 mg/day, MAD 2.5 mg/day, young): 22 h | half-life ([3]; both, 2.5 mg/day, MAD older adult 2.5 mg/day): 23 h | Tmax ([3]; both, 4 mg/day): 1.33 h | AUC(0-t) ([3]; both, 4 mg/day, AUC0–t (D1), MAD 4.0 mg/day, day 1, young): 0.564 µg·h/mL | AUC(0-t) ([3]; both, 4 mg/day, AUC0–t,ss (D5), MAD 4.0 mg/day, day 5, young): 0.995 µg·h/mL | Cmax ([3]; both, 4 mg/day, Cmax (D1), MAD 4.0 mg/day, day 1, young): 0.056 µg/mL | Cmax ([3]; both, 4 mg/day, Cmax,ss (D5), MAD 4.0 mg/day, day 5, young): 0.11 µg/mL | half-life ([3]; both, 4 mg/day, MAD 4.0 mg/day, young): 20 h | Tmax ([3]; 2.5 mg/day): 2.33 h | AUC(0-t) ([3]; 2.5 mg/day, AUC0–t (D1), MAD older adult 2.5 mg/day, day 1): 0.258 µg·h/mL | Cmax ([3]; 2.5 mg/day, Cmax (D1), MAD older adult 2.5 mg/day, day 1): 0.0243 µg/mL | Cmax ([3]; 2.5 mg/day, Cmax,ss (D5), MAD older adult 2.5 mg/day, day 5): 0.041 µg/mL
